Values after ≈ are worked out from the molar mass of the structure shown. Active and inactive are the calls of the source. The rule behind the calls is not given here.

The subject of one series is PC-3. The experiment in a line: Antiproliferative activity against human PC-3 cells assessed as cell growth inhibition. Type of series: functional, cell-based. An outline of the steps:
(§1)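 IC50 (μM) determined against mammalian cell lines from the DSMZ ACC collection (SK-OV-3 without an ACC number), with epothilone B run in parallel as reference.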

The test system of series [1] is Schizosaccharomyces pombe. Nature of the series: Antifungal activity against Schizosaccharomyces pombe DSM 70572 assessed as growth inhibition. Type of series: functional.
The next series has as its system KB 3-1. Nature of the series: Antiproliferative activity against human KB-3-1 cells assessed as cell growth inhibition. Type of series: functional, cell-based. An outline of the steps:
as §1

The next series has as its system MCF7. Nature of the series: Antiproliferative activity against human MCF7 cells assessed as cell growth inhibition. Type of series: functional, cell-based. An outline of the steps:
as §1

The subject of the next series is SK-OV-3. The experiment in a line: Antiproliferative activity against human SK-OV-3 cells assessed as cell growth inhibition. The class given is functional, cell-based. An outline of the steps:
as §1

The next series relates to Escherichia coli. Nature of the series: Antibacterial activity against Escherichia coli DSM 1116 assessed as bacterial growth inhibition. The class given is functional.
The next series concerns A-431. The experiment in a line: Antiproliferative activity against human A-431 cells assessed as cell growth inhibition. Type of series: functional, cell-based. An outline of the steps:
as §1

Another series relates to Pseudomonas aeruginosa. Nature of the series: Antibacterial activity against Pseudomonas aeruginosa DSM 19882 assessed as bacterial growth inhibition. The class given is functional.
The subject of another series is Acinetobacter baumannii. Nature of the series: Antibacterial activity against Acinetobacter baumannii DSM 30008 assessed as bacterial growth inhibition. Type of series: functional.
The test system of series [2] is Mycolicibacterium smegmatis. Nature of the series: Antibacterial activity against Mycolicibacterium smegmatis ATCC 700084 assessed as bacterial growth inhibition. The class given is functional.
For the next series, the system named is Rhodotorula glutinis. The experiment in a line: Antifungal activity against Rhodotorula glutinis DSM 10134 assessed as growth inhibition. Type of series: functional.
A further series deals with Candida albicans. Nature of the series: Antifungal activity against Candida albicans DSM 1665 assessed as growth inhibition. The class given is functional.
Series [3] can be described thus: Antiproliferative activity against mouse L929 cells assessed as cell growth inhibition. Type of series: toxicity, cell-based. An outline of the steps:
as §1

Another series relates to Wickerhamomyces anomalus. Nature of the series: Antifungal activity against Wickerhamomyces anomalus DSM 6766 assessed as growth inhibition. The class given is functional.
For another series, the system named is Mucor hiemalis. Nature of the series: Antifungal activity against Mucor hiemalis DSM 2656 assessed as growth inhibition. Type of series: functional.
Series [4] relates to Chromobacterium violaceum. Nature of the series: Antibacterial activity against Chromobacterium violaceum DSM 30191 assessed as bacterial growth inhibition. Type of series: functional.
The next series concerns Bacillus subtilis. Nature of the series: Antibacterial activity against Bacillus subtilis DSM 10 assessed as bacterial growth inhibition. The class given is functional. An outline of the steps:
(§2)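 Growth inhibition read as minimum inhibitory concentration (μg/mL) against strains from DSMZ. A positive-control antibiotic was run alongside.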

In a further series the test system is A549. The experiment in a line: Antiproliferative activity against human A549 cells assessed as cell growth inhibition. Type of series: functional, cell-based. An outline of the steps:
as §1

The subject of a further series is Staphylococcus aureus. Nature of the series: Antibacterial activity against Staphylococcus aureus DSM 346 assessed as bacterial growth inhibition. The class given is functional. An outline of the steps: as §2

By IC50 is commonly meant the point on the concentration scale where inhibition reaches its midpoint. Usually MIC stands for the lowest concentration that inhibits growth of the organism. Regarding `C[C@@]12Cc3c(O)ccc(O)c3[C@@H]3OC(=O)[C@@]4(CC[C@@H]1O2)O[C@@H]34`, the IC50 in the series on PC-3 was found to be 18 µM; in the series on KB 3-1, 6.7 µM; in the series with MCF7, 1.9 µM; in the series with SK-OV-3, 47 µM; in the series with A-431, 3.5 µM; in [3], 2.1 µM. Also, the IC50 in the series on A549 was determined as 19 µM. Also, the inhibition entry (in [1]; in the series with Escherichia coli; in the series with Pseudomonas aeruginosa; in the series on Acinetobacter baumannii; in [2]; in the series on Rhodotorula glutinis) was “inactive” in each case. The inhibition result (in the series with Candida albicans; in the series on Wickerhamomyces anomalus; with Mucor hiemalis; in series [4]) was “inactive” each time. Further, the MIC with Bacillus subtilis was found to be 17 µg/mL (≈ 55.9 µM).
On to `C[C@@]12CC3=C(C(=O)C=CC3=O)[C@@H]3OC(=O)[C@@]4(CC[C@@H]1O2)O[C@@H]34`, for which the IC50 in the series on PC-3 was 19 µM; in the series on KB 3-1 it was 22 µM; in the series on MCF7, 4.2 µM; in the series with SK-OV-3 it was 30 µM; in the series with A-431, 6.5 µM; in series [3] it was 6 µM. For the same molecule, the IC50 in the series with A549 worked out at 57 µM. Besides, the inhibition entry (in series [1]; with Escherichia coli; in the series on Pseudomonas aeruginosa; in the series on Acinetobacter baumannii; in series [2]; in the series on Rhodotorula glutinis) was “inactive” throughout. The inhibition result (in the series with Candida albicans; in the series on Wickerhamomyces anomalus; in the series with Mucor hiemalis; in [4]) was “inactive” each time. In addition, the MIC with Staphylococcus aureus and in the series with Bacillus subtilis was 67 µg/mL (≈ 222 µM) each time.
`C/C(=C\c1csc(C)n1)[C@@H]1C[C@@H]2O[C@]2(C)CCC[C@H](C)[C@H](O)[C@@H](C)C(=O)C(C)(C)[C@@H](O)CC(=O)O1` [PATUPILONE]: the IC50 with PC-3 came to 0.00028 µM; in the series with KB 3-1, 3.4e-05 µM; in the series with MCF7 it was 3e-05 µM; in the series with SK-OV-3 it was 0.00018 µM; with A-431 it was 5.1e-05 µM; in series [3], 0.00043 µM. Moreover, the IC50 with A549 was found to be 5.3e-05 µM. For the same molecule, the MIC in series [1] amounted to 4.2 µg/mL (≈ 8.27 µM); in the series with Escherichia coli, 1.7 µg/mL (≈ 3.35 µM); in the series with Pseudomonas aeruginosa it was 0.21 µg/mL (≈ 0.414 µM); in the series with Acinetobacter baumannii, 0.26 µg/mL (≈ 0.512 µM); in [2], 1.7 µg/mL (≈ 3.35 µM); in the series with Rhodotorula glutinis, 2.1 µg/mL (≈ 4.14 µM). Moreover, the MIC turned out to be 0.21 µg/mL (≈ 0.414 µM) in the series on Staphylococcus aureus; 8.3 µg/mL (≈ 16.3 µM) in the series with Candida albicans; 8.3 µg/mL (≈ 16.3 µM) in the series with Wickerhamomyces anomalus (Hansenula anomala); 4.2 µg/mL (≈ 8.27 µM) in the series with Mucor hiemalis; 0.42 µg/mL (≈ 0.827 µM) in series [4]; 8.3 µg/mL (≈ 16.3 µM) with Bacillus subtilis.
